Experimental data reported in ChEMBL document CHEMBL3856274, “Sydnone Cycloaddition Route to Pyrazole-Based Analogs of Combretastatin A4” (J Med Chem, 2016).
Active and inactive are the calls of the source. The calls are words filed in the database; no cut-off is given here.

What was measured:
HUVEC [1] = experiment: Growth inhibition of HUVEC after 72 hrs by crystal violet staining-based assay; type: functional; conditions: Homo sapiens
Method in brief: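 HUVECs at 5 × 10^3/well on gelatin-coated plates were allowed to adhere for 24 h, then given a drug concentration series in EBM (≥8 wells per concentration) for 72 h at 37 °C. Cells were fixed in 3.7% formalin and stained with 1% crystal violet, which was solubilized in 10% acetic acid and read at A590 with background correction. % growth inhibition from ≥3 independent experiments was plotted against log concentration to give GI50.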

HUVEC [2] = experiment: Disruption of interphase microtubule in HUVEC assessed as formation of actin stress fiber at 1 uM after 90 mins by phalloidin/DAPI staining-based immunofluorescence assay; type: cell-based; conditions: Homo sapiens
Method in brief: (§1)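 HUVECs seeded on fibronectin-coated chamber slides. Drug diluted in EBM from 20 mM DMSO stock. Exposure 250 nM for 30 min or 1 µM for 90 min. Fixed in 3.7% formalin and permeabilised in 0.1% Triton X-100. Stained for β-tubulin by antibody, F-actin by phalloidin and nuclei by DAPI, then imaged by immunofluorescence.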

HUVEC [3] = experiment: Disruption of interphase microtubule in HUVEC assessed as change in cell morphology at 1 uM after 90 mins by DAPI staining-based immunofluorescence assay; conditions: Homo sapiens; method in brief: as §1
HUVEC [4] = experiment: Induction of HUVEC monolayer permeability assessed as increase in passage of FITC-dextran through cell monolayer at 50 nM preincubated for 30 mins followed by compound washout and addition of FITC-dextran for 30 mins by fluorescence assay; type: functional, cell-based; conditions: Homo sapiens
Method in brief: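 HUVECs seeded at 5 × 10^4 per fibronectin-coated 3 µm-pore insert and cultured 5 days to a confluent monolayer. Drug 50 nM for 30 min at 37 °C, then replaced with FITC-dextran (0.8 mg/mL) for 30 min. Lower-well fluorescence read at ex 488/em 525 and expressed as % of a cell-free insert. Mean of 3 independent experiments ± SEM.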

SW1222 = experiment: Induction of necrosis in human SW1222 cells xenografted in SCID mouse at 0.227 mmol/kg administered as single dose measured after 24 hrs by hematoxylin/eosin staining-based microscopic method; type: functional, cell-based
Method in brief: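 SW1222 cells (5 × 10^6) injected s.c. into the rear dorsum of female SCID mice (8–12 weeks). Tumours treated at about 8 mm mean diameter with a single dose of 0.227 mmol/kg in […]/NaCl, 10 mL/kg. Tumours excised at 24 h. Necrosis scored on 5 µm H&E sections by Chalkley point counting.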

HUVEC [5] = experiment: Disruption of interphase microtubule in HUVEC assessed as change in cell shape at 250 nM after 30 mins by DAPI staining-based immunofluorescence assay; conditions: Homo sapiens
Method in brief: (§2)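 HUVECs (supplemented medium, 10% FCS final, used up to 5 passages) plated on fibronectin-coated chamber slides at 2.5 × 10^4 or 5 × 10^4 cells/well. Treated with drug (dilutions in EBM from 20 mM DMSO stock) or vehicle for 30 min. Then fixed in 3.7% formalin, permeabilized in 0.1% Triton X-100, and stained for β-tubulin (antibody), F-actin (phalloidin) and nuclei (DAPI).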

HUVEC [6] = experiment: Disruption of interphase microtubule in HUVEC assessed as change in cell morphology at 250 nM after 30 mins by DAPI staining-based immunofluorescence assay; conditions: Homo sapiens; method in brief: as §2
HUVEC [7] = experiment: Activation of ROCK in HUVEC assessed as phosphorylation of myosin light chain at 50 to 500 nM after 15 mins by Western blot method; type: cell-based; conditions: Homo sapiens
Method in brief: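 HUVECs seeded on gelatin at 5 × 10^4 cells/well and grown 7 days without medium change. Drugs diluted in EBM from 20 mM DMSO stock and applied 15 min. Proteins extracted in LDS buffer. Western blot for dually phosphorylated MLC, with actin reprobe for loading. Band intensity given as fold-change over vehicle. Mean of 3-4 independent experiments ± SEM.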

HUVEC [8] = experiment: Disruption of interphase microtubule in HUVEC assessed as change in cell shape and morphology at 250 nM preincubated for 30 mins followed by compound washout measured after 60 mins by DAPI staining-based immunofluorescence assay; conditions: Homo sapiens
Method in brief: (§3)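 HUVECs on fibronectin-coated chamber slides were exposed to 250 nM drug or vehicle for 30 min at 37 °C. Cells were washed four times with serum-containing medium, incubated 30 min, washed again and incubated a further 30 min (60 min recovery). They were then fixed in 3.7% formalin, permeabilized with 0.1% Triton X-100, and stained for β-tubulin, F-actin (phalloidin) and DAPI.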

HUVEC [9] = experiment: Disruption of interphase microtubule in HUVEC assessed as formation of actin stress fiber at 250 nM preincubated for 30 mins followed by compound washout measured after 60 mins by DAPI staining-based immunofluorescence assay; type: cell-based; conditions: Homo sapiens; method in brief: as §3
[10] = Toxicity in SCID mouse; type: organism-based; conditions: in vivo
HUVEC [11] = experiment: Disruption of interphase microtubule in HUVEC assessed as formation of actin stress fiber at 250 nM after 30 mins by phalloidin/DAPI staining-based immunofluorescence assay; type: cell-based; conditions: Homo sapiens; method in brief: as §1

## COc1ccc(-c2nn(C)cc2-c2cc(OC)c(OC)c(OC)c2)cc1O
HUVEC [1]
  GI50: 256 nM

## COc1cc2c(c(OC)c1OC)-c1ccc(OC)c(=O)cc1[C@@H](NC(C)=O)CC2 [COLCHICINE]
HUVEC [2]
  Activity: Active
HUVEC [1]
  GI50: 25 nM
HUVEC [3]
  Activity: Active

## COc1ccc(-c2[nH]ncc2-c2cc(OC)c(OC)c(OC)c2)cc1O
HUVEC [1]
  GI50: 7 nM
HUVEC [4]
  Activity: Active
SW1222
  Activity: Active
HUVEC [5]
  Activity: Active
HUVEC [6]
  Activity: Active
HUVEC [7]
  Activity: Active
HUVEC [8]
  Activity: Active
HUVEC [9]
  Activity: Active
[10]
  MTD: > 162 mg/kg

## COc1ccc(-c2ccnn2-c2cc(OC)c(OC)c(OC)c2)cc1O
HUVEC [1]
  GI50: 28 nM
HUVEC [5]
  Activity: Active
HUVEC [6]
  Activity: Active

## COc1ccc(-c2c(-c3cc(OC)c(OC)c(OC)c3)cnn2Cc2ccccc2)cc1O
HUVEC [1]
  GI50: > 750 nM

## COc1ccc(/C=C\c2cc(OC)c(OC)c(OC)c2)cc1OP(=O)(O)O [FOSBRETABULIN DISODIUM]
HUVEC [1]
  GI50: 8 nM
HUVEC [4]
  Activity: Active
HUVEC [11]
  Activity: Active
SW1222
  Activity: Active
HUVEC [6]
  Activity: Active
HUVEC [7]
  Activity: Active

## COc1ccc(-c2cnn(C)c2-c2cc(OC)c(OC)c(OC)c2)cc1O
HUVEC [1]
  GI50: 68 nM

## COc1ccc(-c2cn(Cc3ccccc3)nc2-c2cc(OC)c(OC)c(OC)c2)cc1O
HUVEC [1]
  GI50: > 5000 nM

## COc1ccc(-c2c(-c3cc(OC)c(OC)c(OC)c3)cnn2C)cc1O
HUVEC [1]
  GI50: 118 nM

## COc1ccc(-c2nn(Cc3ccccc3)cc2-c2cc(OC)c(OC)c(OC)c2)cc1O
HUVEC [1]
  GI50: > 2000 nM

## COc1ccc(-n2nccc2-c2cc(OC)c(OC)c(OC)c2)cc1O
HUVEC [1]
  GI50: > 750 nM

## COc1ccc(-c2cnn(Cc3ccccc3)c2-c2cc(OC)c(OC)c(OC)c2)cc1O
HUVEC [1]
  GI50: > 2500 nM

## COc1ccc(-c2cn[nH]c2-c2cc(OC)c(OC)c(OC)c2)cc1O
HUVEC [1]
  GI50: > 5000 nM

## COc1ccc(-c2cn(C)nc2-c2cc(OC)c(OC)c(OC)c2)cc1O
HUVEC [1]
  GI50: > 5000 nM
